# Hits are enriched below; roughly 12% of the tested compounds scored in any of these assays.
# ABCB1 inh: ABCB1 efflux pump inhibitors, primary screen, cell-based, multiplex, flow cytometry, ABCG2 counter-screen; ATP-dependent translocase ABCB1 (Homo sapiens), P08183; CCRF-Adr cells, JC-1 efflux; inhibition, % at 6.6 µM; hit rate 0.067% among 190,000; AID 1326, 2008; in the data active means inhibition above about 40%;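 further: 0% = vehicle and 100% = reference inhibitor; higher value means more JC-1 retained so stronger ABCB1 efflux block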
# WT yeast gro inh: growth inhibition of WT strain, primary screen, mitochondrial fusion inhibitor project, WT and mutant strains, chemical genetic; inhibition, % at 10 µM; hit rate 2.1% among 190,000; mitochondrial fusion phenotypic screen; in the data active means inhibition above about 58%; tested in S. cerevisiae
# RAM inhibit: inhibitors of the yeast RAM network, primary screen, dse1pr::URA3 reporter, 5-FOA selection; S. cerevisiae dse1pr::URA3 reporter, 5-FOA growth OD615, 2 d; analog-sensitive cbk1-as2 kinase mutant strain; inhibition, % at 50 µM; hit rate 1.8% among 190,000; AID 868, 2007;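 active means inhibition above a set limit, 3 SD over mean compound inhibition, cut at about 8.4% in these data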;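 further: 0% = DMSO-only wells with no growth and 100% = 10 µM 1-NA-PP1 full growth; inhibition rescues growth on 5-FOA so higher OD means more RAM inhibition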
# ABCG2 inh: ABCG2 efflux pump inhibitors, primary screen, multiplex with ABCB1, IgMXP3 cells, flow cytometry. inhibition, % at 6.6 µM. JC-1 efflux. hit rate 0.1% among 190,000. AID 1325, 2008. Broad substrate specificity ATP-binding cassette transporter ABCG2 (Homo sapiens), Q9UNQ0;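 active means inhibition above 80%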;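 further: 0% = DMSO and 100% = nicardipine control wells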
# Target sequence (Q9UNQ0 whole entry, looked up): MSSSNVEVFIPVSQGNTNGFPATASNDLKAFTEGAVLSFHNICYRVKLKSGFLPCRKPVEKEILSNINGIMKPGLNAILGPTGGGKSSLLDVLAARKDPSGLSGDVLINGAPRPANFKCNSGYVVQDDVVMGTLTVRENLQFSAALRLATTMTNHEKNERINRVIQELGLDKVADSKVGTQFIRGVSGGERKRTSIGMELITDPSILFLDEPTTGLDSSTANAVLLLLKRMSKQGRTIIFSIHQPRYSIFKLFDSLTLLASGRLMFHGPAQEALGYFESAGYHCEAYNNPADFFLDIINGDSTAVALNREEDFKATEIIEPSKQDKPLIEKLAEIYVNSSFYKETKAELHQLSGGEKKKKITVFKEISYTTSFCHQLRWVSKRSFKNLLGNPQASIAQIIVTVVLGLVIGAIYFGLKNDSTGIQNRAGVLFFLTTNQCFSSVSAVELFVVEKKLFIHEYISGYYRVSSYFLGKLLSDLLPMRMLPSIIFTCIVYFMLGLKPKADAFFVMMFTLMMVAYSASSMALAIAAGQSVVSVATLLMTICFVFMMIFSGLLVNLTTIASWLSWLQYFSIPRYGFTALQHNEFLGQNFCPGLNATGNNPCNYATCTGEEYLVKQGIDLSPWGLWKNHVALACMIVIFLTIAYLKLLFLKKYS
#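 Measure – % inhibition of efflux relative to nicardipine and DMSO · Test system – ABCG2 IgMXP3 and barcoded ABCB1 CCRF-Adr cell mix · Control set – nicardipine as high control, DMSO as low control · Compound – one concentration, 6.6 µM final · Signal – flow cytometry of retained JC-1 fluorescence · Timing – 10 min exposure at 25 °C with rotation, no wash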
# Lmaj promast: Leishmania major promastigote growth inhibition, primary screen | Leishmania major promastigotes, resazurin fluorescence viability | inhibition, % at 10 µM | hit rate 9% among 200,000; in the data active means inhibition above about 50%;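 further: promastigotes grown with compound for 44 hours at 28 °C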
# Numbers without * were called inactive; . = no result given.
SMILES,ABCB1 inh,WT yeast gro inh,RAM inhibit,ABCG2 inh,Lmaj promast
O=C(CCc1ccccc1)NNC(=O)c1ccccc1C(=O)O,0,-9,1,1,60*
COc1cccc(CNC(=O)Cc2ccc(-n3c(=O)[nH]c4ccccc4c3=O)cc2)c1,1,-9,9.0*,3,-6
O=C(NCCCN1CCOCC1)/C(=C/c1ccc(F)cc1)NC(=O)c1ccccc1,0,-6,1,-1,-9
O=C(CNC(=O)c1ccc(Cl)cc1)NCC(F)(F)F,-1,-5,0,-2,55*
Cc1ccc2oc(=O)n(CCCOc3ccccc3C)c2c1,0,64*,2,4,0
Cc1ccc(-n2c(=O)c3c4c(sc3n(Cc3cc(=O)n5ccccc5n3)c2=O)CCC4)cc1C,7,45,4,-5,74*
COc1ccc(N(CCCN2C(=O)c3cccc4cccc(c34)C2=O)C(=O)c2cccs2)cc1,1,12,6,-1,6
CCN(CC)CCCNc1nc2cc(OC)c(OC)cc2c2nc(-c3cccnc3)nn12,0,-2,-1,2,101*
CCOc1ccccc1N1CCN(CC(=O)NCCc2ccc(S(N)(=O)=O)cc2)CC1,0,-2,1,0,3
O=C(COc1cccc2ccccc12)NNC(=O)c1cccs1,0,-17,5,2,-10
CCOC(=O)c1ccc(NC(=O)CN2C(=O)CSCC2=O)cc1,0,-29,2,-1,30
CCCC(C(=O)NCc1ccco1)N(C(=O)CNS(=O)(=O)c1ccc(Cl)cc1)C1CCCC1 (stereo not given),2,7,1,2,67*
Cc1cc(Nc2cccc(F)c2)nc(NCc2ccccc2)n1,0,68,8,0,100*
O=C(Oc1cc(=O)oc2ccccc12)c1cccnc1Cl,0,-7,2,1,-9
CCN(Cc1ccncc1)C(=O)c1ccccc1NS(=O)(=O)c1ccc(F)cc1,0,-6,1,2,-9
CCOC(=O)N1CCN(C(=O)c2ccc(OCC)cc2)CC1,0,-5,3,-2,-8
Cc1cc(C)c2oc(C(=O)Nc3ccc(S(=O)(=O)N4CCCC(C)C4)cc3)cc(=O)c2c1 (stereo not given),6,9,9.2*,13,19
O=C(Nc1nc2c(s1)CCCC2)c1cccnc1,0,15,1,2,-6
Cc1nc2c(-c3ccc(F)cc3)c(C)nn2c(C)c1CCC(=O)N1CCN(c2ccc(F)cc2)CC1,1,35,4,3,-3
CCOc1cc2[nH]c(=S)n(CCC(=O)NCc3ccco3)c(=O)c2cc1OCC,0,10,4,-1,-8
O=C(N/N=C/c1ccc([N+](=O)[O-])cc1)c1ccc(COc2ccccc2-c2ccccc2)cc1,-1,8,5,-2,90*
CC(=O)/C(=C/c1ccccc1)C(=O)Nc1ccccc1C,0,46,3,0,96*
O=C(Nc1ccc(Cc2ccncc2)cc1)C1CCC(N2C(=O)C3C4C=CC(C5CC45)C3C2=O)CC1 (stereo not given),3,-6,1,3,52*
CN(C)S(=O)(=O)c1ccc(N2CCCC2)c(C(=O)N2CCN(c3ccc([N+](=O)[O-])cc3)CC2)c1,1,-11,-1,1,26
CCN(CC(=O)Nc1ccc(Cl)c(C(F)(F)F)c1)CC(=O)NC1CCS(=O)(=O)C1 (stereo not given),0,-3,-1,6,9
SMILES,ABCB1 inh,WT yeast gro inh,RAM inhibit,ABCG2 inh,Lmaj promast
CCN(CC)CCCNC(=O)c1ccc2c(SCC(=O)O)c3c(nc2c1)CCC3,-2,15,1,13,-7
O=C(/C=C/c1ccc(Cl)cc1)NC(=S)NN1CCCCC1c1cccnc1 (stereo not given),2,66*,-1,10,91*
Cc1cccc(OCC(=O)N/N=C/c2cc([N+](=O)[O-])ccc2N2CCOCC2)c1,4,16,3,10,87*
CN(CCc1cnn(C)c1)Cc1cn[nH]c1-c1ccc(-c2ccccc2)cc1,1,14,0,2,90*
Cc1ccc(C(C(=O)NC(C)(C)C)N(Cc2ccccc2)C(=O)c2snc(C(N)=O)c2N)o1 (stereo not given),0,11,1,0,54*
CCc1ccc(OCc2nnc(SCC(=O)N3CCN(c4ccccc4)CC3)o2)cc1,0,-4,8.4*,0,-6
Cc1ccn2c(NC3CCCC3)c(-c3ccncc3)nc2c1,3,18,2,17,89*
Cc1ccc(C(=O)Nc2ccccc2SCC2CSc3nc4ccccc4c(=O)n32)cc1 (stereo not given),1,-11,0,11,50*
Cc1nc2nc(C)c(CCC(=O)NC(C)c3ccc4c(c3)OCCO4)c(C)n2n1 (stereo not given),0,21,1,0,-3
O=C(COC(=O)Cc1cccc(C(F)(F)F)c1)Nc1ccc2c(c1)OCCO2,0,-1,2,59,65*
O=C(N/C=N/OCc1ccc(Cl)cc1Cl)NOCc1ncc(C(F)(F)F)cc1Cl,1,69*,8,3,-2
CCOC(=O)c1c(NC(=O)C(Sc2ccccc2)c2ccccc2)sc(C(=O)N(C)C)c1C (stereo not given),2,19,10*,8,98*
COc1cccc(CNc2ccc([N+](=O)[O-])cc2Cl)c1O,1,31,1,5,9
COc1ccc(NS(=O)(=O)c2cccc(-c3n[nH]c(=S)n3Cc3ccccc3)c2)cc1,-1,1,8,-1,-8
COc1ccc(S(=O)(=O)N(CCc2ccccc2)CC(=O)O)cc1,1,3,0,-1,0
O=C(c1ccc([N+](=O)[O-])cc1[N+](=O)[O-])n1cnc2ccccc21,1,2,0,4,-6
Cc1ccccc1NC(=O)c1ccc([N+](=O)[O-])o1,1,1,0,6,69*
COC(=O)C1=C(C)NC2=C(C(=O)CC(C)(C)C2)C1c1cnn(C)c1C (stereo not given),0,-4,1,0,-1
CN(Cc1ccccc1)S(=O)(=O)c1ccc(Cl)c(C(=O)NCCc2ccccn2)c1,1,-6,0,1,7
CC(C)CNC(=O)NC(=O)COC(=O)c1cccc(NS(=O)(=O)c2ccc(F)c(F)c2)c1,1,12,1,12,0
COc1ccc(-c2nnc(SCC(=O)NCc3ccco3)o2)cc1,0,-2,-1,65,-7
O=C(COC(=O)c1cc([N+](=O)[O-])ccc1NCCO)NCc1cccs1,1,-34,11*,3,-4
Cc1cc(NCCN2CCOCC2)n2nc(C)c(-c3ccccc3)c2n1,0,-6,3,2,0
COc1ccc(C2CC(=O)c3cnc(Nc4cc(C)cc(C)c4)nc3C2)cc1 (stereo not given),0,69*,6,0,4

# Bioassay records (PubChem BioAssay)
